# According to BindingDB's records for doi:10.1016/j.bmc.2018.01.022 (Csic and Universidad De Sevilla, 2018):
# Columns and labels:
# Midkine = biological target: T1, Midkine (Homo sapiens, UniProt P21741); assay: Inhibition of fluorescein labelled heparin-like hexasaccharide probe binding to recombinant human midkine after 5 mins by fluorescence polarization assay
# T1 sequence (P21741 whole entry): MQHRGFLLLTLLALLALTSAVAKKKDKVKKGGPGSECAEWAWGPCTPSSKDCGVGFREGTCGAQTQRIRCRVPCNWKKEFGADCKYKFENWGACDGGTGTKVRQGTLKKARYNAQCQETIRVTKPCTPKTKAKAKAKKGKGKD
# Summary of the method: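 Recombinant human midkine at 63 nM final with 10 nM fluorescein-labelled heparin-like hexasaccharide probe in PBS (10 mM, pH 7.4) plus 0.5% BSA. […] Shaken 5 min in the dark; polarization read at ex 485 / em 535 nm. Triplicate wells averaged, one-site competition fit for IC50. At least three independent experiments.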
# [1] = biological target: Fibroblast growth factor 2 (Homo sapiens, UniProt P09038); assay: Inhibition of fluorescein labelled heparin-like hexasaccharide probe binding to recombinant human FGF-2 after 5 mins by fluorescence polarization assay
# Summary of the method: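 Competition fluorescence polarization in PBS (10 mM, pH 7.4) with 0.5% BSA final. Recombinant human FGF-2 at 97 nM final, fluorescein-labelled heparin-like hexasaccharide probe at 10 nM final, inhibitor serially diluted, final 25 µM to 12.5 nM. Shaken 5 min in the dark, then read at ex 485 / em 535 nm. Triplicate wells. One-site competitive fit against log concentration gives IC50. Mean ± SD of three independent experiments.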
# Fibroblast growth factor 2, sequence (P09038 143-288 limits assumed): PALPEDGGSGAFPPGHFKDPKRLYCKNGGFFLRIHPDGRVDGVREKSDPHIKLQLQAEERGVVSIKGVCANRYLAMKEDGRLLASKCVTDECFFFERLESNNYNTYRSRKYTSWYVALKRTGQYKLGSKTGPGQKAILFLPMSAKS
IC50 (Midkine) [nM],IC50 [1] [nM],Compound
> 250000,,COc1ccc(O[C@@H]2O[C@H](CO)[C@@H](O[C@@H]3O[C@H](COS(=O)(=O)O)[C@@H](OS(=O)(=O)O)[C@H](O)[C@H]3NC(C)=O)[C@H](OCc3ccccc3)[C@H]2O)cc1
270,2400,COc1ccc(O[C@@H]2O[C@H](COC(=O)CCC(F)(F)C(F)(F)C(F)(F)C(F)(F)C(F)(F)C(F)(F)C(F)(F)C(F)(F)F)[C@@H](O[C@@H]3O[C@H](COS(=O)(=O)O)[C@@H](OS(=O)(=O)O)[C@H](O[C@@H]4O[C@H](COC(=O)C(C)(C)C)[C@@H](O[C@@H]5O[C@H](COS(=O)(=O)O)[C@@H](OS(=O)(=O)O)[C@H](OC(=O)CCC(C)=O)[C@H]5N5C(=O)c6ccccc6C5=O)[C@H](OCc5ccccc5)[C@H]4OC(=O)c4ccccc4)[C@H]3N3C(=O)c4ccccc4C3=O)[C@H](OCc3ccccc3)[C@H]2OC(=O)c2ccccc2)cc1
> 250000,,COc1ccc(O[C@@H]2O[C@H](CO)[C@@H](O[C@@H]3O[C@H](COS(=O)(=O)O)[C@@H](OS(=O)(=O)O)[C@H](O)[C@H]3NC(C)=O)[C@H](O)[C@H]2O)cc1
700,,COc1ccc(O[C@@H]2O[C@H](COC(=O)CCC(F)(F)C(F)(F)C(F)(F)C(F)(F)C(F)(F)C(F)(F)C(F)(F)C(F)(F)F)[C@@H](O[C@@H]3O[C@H](COS(=O)(=O)O)[C@@H](OS(=O)(=O)O)[C@H](OC(=O)CCC(C)=O)[C@H]3N3C(=O)c4ccccc4C3=O)[C@H](OCc3ccccc3)[C@H]2OC(=O)c2ccccc2)cc1
